Shown are actives, neighbours in structure and some others; about 5% of the full set was active somewhere.
Beta apoptosis: blocks beta cell apoptosis; actives 0.8% (n = 300,000); protection from apoptosis, % (no concentration beside the values); INS-1E cytokine-induced death, ATP luminescence, 48 h; percent of positive-control rescue, neutral wells zero;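 active means Every replicate reaches about 75%, or at least half do and their mean reaches it too, limit read from the data; inconclusive means At least half of replicates reach the limit but their mean does not; inactive means Under half of replicates reach the limit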;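 further: higher means more ATP so stronger rescue from cytokine killing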
Mdm2 MdmX PPI: disrupts the human Mdm2-MdmX interaction; O15151+Q00987; SaOS-2 split-luciferase Mdm2/MdmX complementation, luminescence; inhibition, % at 8 µM; actives 3% (n = 330,000); AID 485346;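 active means inhibition of at least 50% at 8 µM in the primary screen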
Target sequence (O15151 whole entry, looked up): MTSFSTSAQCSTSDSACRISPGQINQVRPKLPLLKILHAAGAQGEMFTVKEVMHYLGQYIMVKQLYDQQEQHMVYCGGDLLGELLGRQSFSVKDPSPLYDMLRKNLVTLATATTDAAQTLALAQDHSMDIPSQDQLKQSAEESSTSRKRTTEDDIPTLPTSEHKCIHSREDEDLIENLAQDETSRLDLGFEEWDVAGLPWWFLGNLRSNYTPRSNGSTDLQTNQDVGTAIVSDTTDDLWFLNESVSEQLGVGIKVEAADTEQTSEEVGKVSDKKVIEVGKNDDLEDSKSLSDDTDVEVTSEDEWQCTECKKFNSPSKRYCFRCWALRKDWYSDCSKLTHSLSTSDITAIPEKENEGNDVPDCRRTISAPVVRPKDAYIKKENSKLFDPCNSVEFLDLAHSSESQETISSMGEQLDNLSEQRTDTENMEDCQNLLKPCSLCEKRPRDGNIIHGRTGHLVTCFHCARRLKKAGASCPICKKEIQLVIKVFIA
Target sequence (Q00987 whole entry, looked up): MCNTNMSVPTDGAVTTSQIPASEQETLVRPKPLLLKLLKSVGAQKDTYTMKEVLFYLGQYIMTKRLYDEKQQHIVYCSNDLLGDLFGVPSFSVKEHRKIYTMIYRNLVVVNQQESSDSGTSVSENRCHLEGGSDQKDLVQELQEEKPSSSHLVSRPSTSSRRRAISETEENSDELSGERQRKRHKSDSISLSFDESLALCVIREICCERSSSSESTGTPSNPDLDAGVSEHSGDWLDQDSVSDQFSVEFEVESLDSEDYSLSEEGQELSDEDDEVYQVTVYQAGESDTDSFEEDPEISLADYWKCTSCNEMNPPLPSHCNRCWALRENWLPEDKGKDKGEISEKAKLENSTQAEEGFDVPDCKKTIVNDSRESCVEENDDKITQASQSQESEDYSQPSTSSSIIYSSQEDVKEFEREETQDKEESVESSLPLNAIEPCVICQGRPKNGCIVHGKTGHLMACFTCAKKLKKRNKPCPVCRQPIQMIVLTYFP
UPR XBP1 act: adaptive UPR (XBP1) activation; CHO-XBP1 luciferase reporter, IRE1-XBP1 UPR activation, luminescence; percent of tunicamycin response, DMSO as zero; activation, % at 20 µM; actives 0.33% (n = 330,000); AID 463104;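 active means versus positive control, 20 µM dose yields 30% or more activation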
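Material: CHO cell line with stable XBP1 luciferase reporter; schedule: 16-18 h cell attachment at 37 °C, then 6 h compound exposure; signal: glow luminescence from Steady-Glo reagent; medium: serum-containing F12 medium, 10% FBS; benchmarks: tunicamycin 10 µg/mL and vehicle-only wells; read-out: percent activation relative to tunicamycin reference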
CSC inhib: cancer stem cell inhibition. cancer stem cell-like cells viability, luminescence. inhibition, % at 7.5 µM. actives 1.1% (n = 300,000). AID 2717; in the data active means inhibition above about 75%; inconclusive means no clear call, values can overlap the other calls; tested in HMLE shEcad cells
UPR CHOP act: apoptotic UPR (CHOP) activation; CHO-CHOP luciferase reporter, luminescence; percent of tunicamycin response over DMSO baseline; AID 449763; actives 0.34% (n = 330,000); activation, % at 10 µM;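 active means at 10 µM dose, activation of 40% or more, normalized to positive control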
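measured by = luciferase luminescence | assay system = CHO-CHOP cells, stable luciferase reporter of PERK-eIF2a-CHOP signalling | amount = 500 reporter cells seeded per well | timing = 6 h compound exposure at 37 °C after overnight seeding | controls = positive tunicamycin 10 µg/mL, negative DMSO alone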
T cruzi repl: blocks replication of Trypanosoma cruzi; T. cruzi beta-gal in NIH3T3, luminescence, 90 h; inhibition, % (concentration not given with the values); actives 1.4% (n = 300,000);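 active means mean inhibition across valid replicates above about 55%, limit read from the data; inconclusive means mean below that limit but half or more replicates reach it; inactive means mean below it, under half of replicates reach it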;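 further: signal also drops with host cell toxicity which is not excluded here; higher percent means less beta-gal luminescence so fewer parasites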
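System: Mouse NIH/3T3 fibroblasts infected with β-gal-expressing T. cruzi Tulahuen C4 | Quantity: NIH/3T3 cells, 5,000 per well | Reagent: 5000 reporter trypomastigotes per well | Dosing: Compound pinned at 50 nL/well, DMSO | Schedule: 3 h host attachment, then at least 90 h co-culture | Detection: GalScreen luminescence, 60 min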
XBP1 UPR conf: confirmation of adaptive unfolded protein response (XBP1) activators; shares compounds with UPR XBP1 act; CHO-XBP1 IRE1-XBP1 luciferase reporter, luminescence; activation, % at 20 µM; actives 63% (n = 1,000); AID 485299;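 active means reporter signal at least 30% of the positive control's activation in two or more of four replicate wells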
Each line names hits and unclear results; the compound was inactive in the other large screens (follow-up assays come after a bar, where shown).

O=C(/C=C/c1cn(-c2ccccc2)nc1-c1cccnc1)N1CCCCC1	none
Cc1cc(NC(=O)CSc2nnc(-c3c[nH]c4ccccc34)n2-c2ccc(Cl)cc2)no1	UPR XBP1 act 40 | XBP1 UPR conf inactive
COCCCNC(=O)c1c(N)n(/N=C/c2ccccn2)c2nc3ccccc3nc12	none (no result: Beta apoptosis, CSC inhib)
Cc1ccc(C(=O)N2CC(=O)NC(=O)C2)cc1	none
COC(=O)CCC/C=C1\SC[C@@H](NC(=O)c2ccccc2)C1NC(C)=O (stereo partly drawn)	none (no result: CSC inhib)
Cc1nc(NC(=O)c2cc3c(C)nn(-c4ccccc4)c3s2)sc1C(=O)Nc1ccccc1	UPR XBP1 act 49.1 (no result: T cruzi repl) | XBP1 UPR conf 54.4
CCc1nc2ccccc2nc1N1CCN(S(=O)(=O)c2ccccc2)CC1	none
O=C1CC[C@@H](O)CCN1CC[C@H](Sc1ccc(Br)cc1)c1ccccc1	none (no result: T cruzi repl)
CC1CCN(S(=O)(=O)c2ccc3c(c2)oc(=O)n3CC(=O)NCc2ccc3c(c2)OCO3)CC1	none
CC(=O)Oc1ccc(-c2ccc(C(=O)OCC(=O)N(C)CC(=O)Nc3ccccc3Cl)cc2)cc1	UPR XBP1 act 122.8 | XBP1 UPR conf 137.1
COc1ccc(C(CCNCc2ccccc2)c2ccc(F)cc2)cc1 (stereo not drawn)	UPR XBP1 act 48.2 | XBP1 UPR conf 71.3
COc1ccc(NC(=O)CSc2nc(C)cs2)c([N+](=O)[O-])c1	none (no result: T cruzi repl)
CC(=O)c1sc(NC(=O)c2cc3c(C)nn(-c4ccccc4)c3s2)nc1C	none
Cn1nc(C(F)(F)F)c(/C=N/OC(=O)c2ccccc2)c1SCc1ccc(Cl)cc1	UPR XBP1 act 48 | XBP1 UPR conf 90
COc1ccccc1CC(=O)Nc1ccc(-c2noc(COc3ccc(Cl)c(C)c3)n2)cc1	UPR XBP1 act 31.1 | XBP1 UPR conf inactive
CC1CCC2(CC1)NC(=O)N(NC(=O)c1cc3ccccc3o1)C2=O (stereo not drawn)	none (no result: CSC inhib, T cruzi repl)
CC(C)c1ccc(S(=O)(=O)N2CCN(CC(=O)c3ccc(O)c(O)c3)CC2)cc1	none
CCC1(c2ccc(F)cc2)NC(=O)N(CC(=O)Nc2ccc(-c3nc4ccc(C)cc4s3)cc2)C1=O (stereo not drawn)	Beta apoptosis 92, UPR XBP1 act 36 | XBP1 UPR conf 32
CCCNC(=O)/C(C#N)=C1\N=C(NC(=O)c2cccs2)c2ccccc21	UPR XBP1 act 44.8 | XBP1 UPR conf 65.6
CCC(C)Nc1nc(N)c([N+](=O)[O-])c(NC2CCCCC2)n1 (stereo not drawn)	UPR XBP1 act 35 | XBP1 UPR conf 31
Cc1cc(C)cc(NC(=O)Cn2c(=O)oc3cc(S(=O)(=O)N4CCC(C)CC4)ccc32)c1	UPR XBP1 act 32.3 | XBP1 UPR conf inactive
COc1ccc(N(C(=O)Cn2nnc(-c3ccccc3F)n2)C(C(=O)NCC2CCCO2)c2ccc(Cl)cc2)cc1 (stereo not drawn)	UPR XBP1 act 41.5 | XBP1 UPR conf inactive
O=C1N[C@@H](Cc2c[nH]c3ccccc23)COC(=O)[C@H](Cc2ccc(F)cc2)C/C=C\C[C@@H]1CC(=O)N(CCO)Cc1ccccc1	none (no result: T cruzi repl)
Cc1cc(NC(=O)CCC(=O)N(Cc2ccc(F)cc2)C(C(=O)NC2CCCC2)c2ccco2)no1 (stereo not drawn)	none (no result: T cruzi repl)
COc1cc(C(=O)Nc2cc(-c3nc4cc(C)ccc4o3)ccc2C)cc(OC)c1OC	UPR XBP1 act 131 (no result: CSC inhib) | XBP1 UPR conf 96
O=C1CN(C(=O)COc2ccc(Br)cc2Br)c2ccccc2N1	none
COC(=O)c1nn(-c2ccccc2)nc1-c1nn(-c2ccccc2)nc1C(=O)OC	UPR XBP1 act 39.5 | XBP1 UPR conf inactive
Cc1nc2c(N=Nc3ccccc3F)c(N)nn2c(N)c1C#N	UPR XBP1 act 44 | XBP1 UPR conf inactive
CC(C)OC(=O)c1ccc(N)cc1	none (no result: Beta apoptosis)
c1ccc(-c2ccc(C3=Nn4c(nnc4-c4cc(-c5ccccc5)n[nH]4)SC3)cc2)cc1	UPR XBP1 act 64.1 | XBP1 UPR conf inactive
CNC(=S)N1N=C(c2ccccc2)CC1c1ccc(OC)c(OC)c1 (stereo not drawn)	none
COc1ccc(-c2nn(-c3ccccc3)cc2/C=C/C(=O)OCC(=O)Nc2cccc(C#N)c2)cc1	UPR XBP1 act 66 | XBP1 UPR conf 97
C=CCn1c(NC(=O)c2ccccc2Cl)c(C#N)c2nc3ccccc3nc21	UPR XBP1 act 35 | XBP1 UPR conf inactive
COc1ccccc1C1C([N+](=O)[O-])=CC([N+](=O)[O-])=CN1C (stereo not drawn)	UPR XBP1 act 51 | XBP1 UPR conf inactive
O=[N+]([O-])c1cc(-c2ccc(/C=N/c3nc4ccccn4c3-c3ccco3)o2)ccc1Cl	UPR XBP1 act 100.9 | XBP1 UPR conf 98.2
COc1cc(/C=N/NC(=O)c2cc(C3CC3)[nH]n2)ccc1O	none
COc1ccc(CCN(C(=S)Nc2ccccc2)C2CC(=O)N(c3ccccc3)C2=O)cc1 (stereo not drawn)	none
C=CCNC(=O)NC(=O)c1csc([N+](=O)[O-])c1	none
Cc1ccc(NC(=O)/C(C#N)=C(\N)C(Cl)(Cl)Cl)nc1	none | XBP1 UPR conf inactive
O=C1c2ccccc2C(=O)N1CCCOCc1c[nH]c(=O)[nH]c1=O	UPR XBP1 act 32 | XBP1 UPR conf inactive
Cc1c(Cl)cccc1Nc1nc(NCCO)c2ccccc2n1	UPR XBP1 act 75, T cruzi repl 56 | XBP1 UPR conf 58
N=c1c(S(=O)(=O)c2ccccc2)cc2c(=O)n3ccccc3nc2n1C1CCCC1	UPR XBP1 act 30.2 (no result: Beta apoptosis) | XBP1 UPR conf inactive
COCCC(=O)N1CCCC(C(=O)c2ccc(Oc3ccccc3)cc2)C1 (stereo not drawn)	none
Cc1ccc(SC(=O)COc2ccccc2C)cc1	UPR XBP1 act 49.3 | XBP1 UPR conf inactive
Cc1cc(NC(=O)/C(C#N)=C/c2ccc(-c3ccc(SC(F)F)cc3)o2)n(-c2ccccc2)n1	UPR XBP1 act 37 | XBP1 UPR conf 34
COn1c(-c2ccc(Cl)cc2)nc2ncccc21	none
Cc1ccc(C2=Nc3ccc(Br)cc3C(c3ccncc3)=NN2)cc1	UPR XBP1 act 36.9, T cruzi repl inconclusive | XBP1 UPR conf 45.1
CCOc1ccccc1N1CCN(C(=O)c2ccc3nc(N)sc3c2)CC1	none (no result: T cruzi repl)
CCC(Sc1nnc2c3ccccc3n(CC)c2n1)C(=O)Nc1sc2c(c1C#N)CCCC2 (stereo not drawn)	UPR XBP1 act 162.6 | XBP1 UPR conf 157.4
CC(C)n1cnc2c(Nc3ccc(F)c(Cl)c3)nc(NCCO)nc21	none
COc1ccc(C(=O)NC(=S)Nc2cc3oc4ccccc4c3cc2OC)cc1	UPR XBP1 act 34 | XBP1 UPR conf inactive
O=C(Nc1cccc(S(=O)(=O)N2CCOCC2)c1)c1c2c(nc3ccccc13)CCC2	none

Screening data as filed in PubChem BioAssay.
